Laboratory results taken from ChEMBL document CHEMBL2057138, “Design and synthesis of marine fungal phthalide derivatives as PPAR-γ agonists” (Bioorg Med Chem, 2012).
Calls of active or inactive are those of the source. The calls are words filed in the database; no cut-off is given here.

The compounds below were run against Peroxisome proliferator-activated receptor gamma (Homo sapiens) (UniProt P37231) (assay: Agonist activity at PPARgamma in rat Ac2F cells assessed as luciferase activity after 6 hrs by reporter gene assay).

| Activity | SMILES |
| --- | --- |
| Dose-dependent effect | CCCCCCCCC1OC(=O)c2c(O)cccc21 (racemic) |

Each compound was assayed against Peroxisome proliferator-activated receptor gamma (Homo sapiens) (UniProt P37231) (assay: Agonist activity at PPARgamma in rat Ac2F cells assessed as luciferase activity at 0.1 to 10 uM after 6 hrs by reporter gene assay).

| Activity | SMILES |
| --- | --- |
| Active | CCCCCCCCC1OC(=O)c2c(O)cccc21 (racemic) |
| Active | CCCCCCCCC1OC(=O)c2cccc(O)c21 (stereo not given) |

What follows are compounds tested against T1, Peroxisome proliferator-activated receptor gamma (Homo sapiens) (UniProt P37231) (assay: Binding affinity to GST-tagged PPARgamma LBD at 50 uM after 4 hrs by TR-FRET competitive binding assay).
T1 sequence (whole entry): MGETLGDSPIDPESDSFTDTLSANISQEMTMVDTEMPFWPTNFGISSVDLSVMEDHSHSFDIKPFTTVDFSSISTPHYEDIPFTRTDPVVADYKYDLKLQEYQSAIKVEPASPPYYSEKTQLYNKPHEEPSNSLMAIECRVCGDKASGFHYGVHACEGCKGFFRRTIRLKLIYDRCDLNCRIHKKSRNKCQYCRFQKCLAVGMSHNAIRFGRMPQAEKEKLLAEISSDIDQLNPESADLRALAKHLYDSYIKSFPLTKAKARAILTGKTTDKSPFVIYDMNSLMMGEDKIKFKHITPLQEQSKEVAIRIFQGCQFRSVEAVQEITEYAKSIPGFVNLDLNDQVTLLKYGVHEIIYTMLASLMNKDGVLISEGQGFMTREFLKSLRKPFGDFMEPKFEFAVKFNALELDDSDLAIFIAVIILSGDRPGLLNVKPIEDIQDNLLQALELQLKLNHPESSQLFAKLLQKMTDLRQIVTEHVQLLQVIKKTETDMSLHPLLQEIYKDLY
Method in brief: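 LanthaScreen TR-FRET competitive binding. Mix of 0.5 nM GST-tagged PPAR-γ LBD, 5 nM terbium anti-GST antibody and 5 nM Fluormone Pan-PPAR Green tracer, with compound at 50 µM and DMSO solvent control. Incubated 4 h in the dark. Read as the 520/495 nm emission ratio (counting 0.1 s, integration 20 µs). Mean + s.d., n = 3.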

| Activity | SMILES |
| --- | --- |
| inactive | CCCCCCCCC1(O)OC(=O)c2c(O)cccc21 (stereo not given) |
| inactive | CCCCCCCCC1(OC)OC(=O)c2c(OCc3ccccc3)cccc21 (stereo not given) |
| inactive | CCCCCCCCC1(O)OC(=O)c2c(OCc3ccccc3)cccc21 (stereo not given) |
| Active | CCCCCCCCC1OC(=O)c2c(O)cccc21 (racemic) |
| inactive | CCCCCCCCC1(CCCCCCCC)OC(=O)c2c(O)cccc21 |
| inactive | CCCCCCCCC1(O)OC(=O)c2cccc(O)c21 (stereo not given) |
| inactive | CCCCCCCCC1(CCCCCCCC)OC(=O)c2cccc(O)c21 |
| Active | CCCCCCCCC1OC(=O)c2cccc(O)c21 (stereo not given) |

The next lines start with the compound.

| SMILES | Activity |
| --- | --- |
| CCCCCCCCC1(OCc2ccccc2)OC(=O)c2c(OCc3ccccc3)cccc21 (stereo not given) | inactive |
| O=C1OC(=O)c2c1cccc2[N+](=O)[O-] | inactive |
| CCCCCCCCC1OC(=O)c2c(OC)cccc21 (stereo not given) | inactive |
| CCCCCCCCCC(=O)Oc1cccc2c1C(=O)OC2=O | inactive |
| CCCCCCCCOC(=O)c1cccc([N+](=O)[O-])c1C(=O)O | Active |
| CN(CCOc1ccc(CC2SC(=O)NC2=O)cc1)c1ccccn1 (stereo not given) | Active |
| O=C1OC(=O)c2c(O)cccc21 | Active |
| CCCCCCCCOC(=O)c1cccc(O)c1C(=O)O | Active |
| O=C1OC(=O)c2ccccc21 | inactive |
